Laboratory results published in ChEMBL document CHEMBL1132151, “Design and structure-activity relationships of potent and selective inhibitors of blood coagulation factor Xa” (J Med Chem, 1999).

Experiments:
[1] = molecular target: Coagulation factor X (Homo sapiens, UniProt P00742); test: Compound was evaluated for the inhibition of human Coagulation factor Xa
[2] = molecular target: T1, Serine protease 1 (Bos taurus, UniProt P00760); test: Inhibitory activity against bovine pancreatic trypsin
T1 sequence (P00760 whole entry): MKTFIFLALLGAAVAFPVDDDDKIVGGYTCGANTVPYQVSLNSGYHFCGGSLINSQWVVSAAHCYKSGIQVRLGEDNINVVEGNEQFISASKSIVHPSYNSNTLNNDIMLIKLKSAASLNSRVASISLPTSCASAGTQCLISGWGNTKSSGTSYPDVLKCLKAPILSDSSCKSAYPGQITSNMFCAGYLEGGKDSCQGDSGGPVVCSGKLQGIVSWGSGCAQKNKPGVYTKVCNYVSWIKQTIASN
How it was run: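 Bovine trypsin at 1 nM final, with buffer 0.05 M Tris, 0.15 M NaCl, 0.1% PEG-8000, 0.02 M CaCl2, pH 7.5, room temperature. 30 min compound preincubation, then S-2765 at 250 μM final. 405 nm read continuously for 5 min. IC50 from initial rates; apparent Ki by Cheng-Prusoff, assuming competitive kinetics.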

[3] = molecular target: T2, Prothrombin (Homo sapiens, UniProt P00734); test: Inhibition of human thrombin
How it was run: (§1)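 Preincubated with compound 30 min, then Pefachrome TH at 50 μM final. p-Nitroanilide release followed at 405 nm for 5 min. IC50 from initial velocities; apparent Ki via Cheng-Prusoff, assuming competitive inhibition.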

[4] = molecular target: T3, Vitamin K-dependent protein C (Homo sapiens, UniProt P04070); test: Compound was evaluated for the inhibition of activated protein C (aPC)
T3 sequence (P04070 43-197 limits assumed): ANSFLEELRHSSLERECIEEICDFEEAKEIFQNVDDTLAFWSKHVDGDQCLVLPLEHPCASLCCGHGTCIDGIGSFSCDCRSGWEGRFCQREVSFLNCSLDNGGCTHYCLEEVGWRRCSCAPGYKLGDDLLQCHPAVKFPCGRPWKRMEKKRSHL
T3 sequence (P04070 212-461 limits assumed): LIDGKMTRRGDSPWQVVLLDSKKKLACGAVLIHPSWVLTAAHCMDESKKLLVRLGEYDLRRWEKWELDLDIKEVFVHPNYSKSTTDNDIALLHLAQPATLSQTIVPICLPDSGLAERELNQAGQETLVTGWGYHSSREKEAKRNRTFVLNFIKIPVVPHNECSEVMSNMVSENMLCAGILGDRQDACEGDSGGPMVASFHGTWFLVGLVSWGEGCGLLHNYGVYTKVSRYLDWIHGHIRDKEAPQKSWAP
How it was run: (§2)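 Human aPC, final enzyme 1 nM, in 0.05 M Tris, 0.15 M NaCl, 0.1% PEG-8000, 0.02 M CaCl2, pH 7.5. Compound preincubated with enzyme 30 min at room temperature. S-2366 at 500 μM final started the reaction. p-Nitroanilide release read continuously at 405 nm for 5 min, under 10% substrate consumed. IC50 from initial velocities; apparent Ki by Cheng-Prusoff, competitive mechanism assumed.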

[5] = molecular target: Plasminogen (Homo sapiens, UniProt P00747); test: Compound was evaluated for the inhibition of plasmin
Plasminogen, sequence (P00747 97-580 limits assumed): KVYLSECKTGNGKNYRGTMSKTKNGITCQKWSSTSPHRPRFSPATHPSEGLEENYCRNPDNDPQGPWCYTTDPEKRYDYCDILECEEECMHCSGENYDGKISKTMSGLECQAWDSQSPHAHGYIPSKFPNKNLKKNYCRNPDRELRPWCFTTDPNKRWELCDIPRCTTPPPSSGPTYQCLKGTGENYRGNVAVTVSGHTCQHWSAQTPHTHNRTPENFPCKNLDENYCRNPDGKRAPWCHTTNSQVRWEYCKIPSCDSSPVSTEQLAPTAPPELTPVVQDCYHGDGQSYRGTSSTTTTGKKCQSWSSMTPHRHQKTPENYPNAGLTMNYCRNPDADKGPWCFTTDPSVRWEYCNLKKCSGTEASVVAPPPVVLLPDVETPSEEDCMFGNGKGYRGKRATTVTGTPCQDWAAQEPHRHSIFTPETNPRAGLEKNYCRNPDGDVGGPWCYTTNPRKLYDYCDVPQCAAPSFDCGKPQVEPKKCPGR
Plasminogen, sequence (P00747 581-810 limits assumed): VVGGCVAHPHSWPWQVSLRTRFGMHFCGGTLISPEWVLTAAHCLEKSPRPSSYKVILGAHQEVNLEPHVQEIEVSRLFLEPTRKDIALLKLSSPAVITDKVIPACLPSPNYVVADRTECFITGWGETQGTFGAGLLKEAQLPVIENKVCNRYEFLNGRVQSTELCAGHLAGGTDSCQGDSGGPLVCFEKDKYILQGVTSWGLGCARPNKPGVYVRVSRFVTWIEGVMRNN
How it was run: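 Compound preincubated 30 min, then S-2366 at 300 μM final. Continuous 405 nm read over 5 min. Initial velocities gave IC50; apparent Ki from Cheng-Prusoff, assuming competitive mechanism.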

[6] = molecular target: Tissue-type plasminogen activator (Homo sapiens, UniProt P00750); test: Compound was evaluated for the inhibition of Tissue type plasminogen activator (tissue plasminogen activator)
Tissue-type plasminogen activator, sequence (P00750 whole entry): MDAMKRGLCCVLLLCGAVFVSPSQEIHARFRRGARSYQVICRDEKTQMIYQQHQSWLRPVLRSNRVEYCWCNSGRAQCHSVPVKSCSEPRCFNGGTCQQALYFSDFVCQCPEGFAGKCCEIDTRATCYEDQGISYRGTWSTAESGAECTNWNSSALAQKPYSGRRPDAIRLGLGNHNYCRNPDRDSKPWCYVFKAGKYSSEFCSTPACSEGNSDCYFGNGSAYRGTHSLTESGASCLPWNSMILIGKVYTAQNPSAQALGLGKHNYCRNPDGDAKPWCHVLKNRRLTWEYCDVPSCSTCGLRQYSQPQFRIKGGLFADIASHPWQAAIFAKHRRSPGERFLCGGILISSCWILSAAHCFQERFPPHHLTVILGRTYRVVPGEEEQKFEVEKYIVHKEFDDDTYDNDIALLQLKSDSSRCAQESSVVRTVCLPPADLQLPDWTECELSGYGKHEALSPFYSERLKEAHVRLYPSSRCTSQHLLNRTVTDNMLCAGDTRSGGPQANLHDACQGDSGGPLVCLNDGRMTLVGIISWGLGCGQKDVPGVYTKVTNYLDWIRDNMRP
How it was run: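 tPA, final enzyme 1 nM, in 0.05 M Tris, 0.15 M NaCl, 0.1% (w/v) BSA, pH 7.5. Preincubated 30 min with compound at room temperature, then Pefachrome-tPA at 500 μM final added. Release of p-nitroanilide monitored at 405 nm for 5 min. IC50 taken from initial rates; apparent Ki via Cheng-Prusoff, assuming competitive inhibition.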

[7] = molecular target: T2, Prothrombin; test: Compound was evaluated for the inhibition of thrombin.; how it was run: as §1
[8] = molecular target: T3, Vitamin K-dependent protein C; test: Compound was evaluated for the inhibition of Activated protein C (aPC); how it was run: as §2

Coagulation factor X, sequence (P00742 41-179 limits assumed): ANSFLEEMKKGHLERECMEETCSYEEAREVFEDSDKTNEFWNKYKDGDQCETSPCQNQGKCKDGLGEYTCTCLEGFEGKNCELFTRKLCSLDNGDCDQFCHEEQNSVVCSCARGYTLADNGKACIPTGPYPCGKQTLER
Coagulation factor X, sequence (P00742 235-488 limits assumed): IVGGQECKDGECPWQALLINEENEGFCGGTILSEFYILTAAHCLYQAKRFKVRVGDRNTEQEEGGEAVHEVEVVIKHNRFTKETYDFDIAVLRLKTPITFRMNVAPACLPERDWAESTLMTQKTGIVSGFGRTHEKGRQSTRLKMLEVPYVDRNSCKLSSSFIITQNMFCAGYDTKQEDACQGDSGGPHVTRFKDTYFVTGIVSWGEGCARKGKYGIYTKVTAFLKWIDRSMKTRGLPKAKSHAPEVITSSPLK

COc1ccc2ccc(S(=O)(=O)N(Cc3cccs3)[C@H]3CCN(Cc4cccc(C(=N)N)c4)C3=O)cc2c1
Ki [1]: 0.034 µM | Ki [2]: 1.94 µM | Ki [3]: 0.97 µM

N=C(N)c1cccc(CNC(=O)CNS(=O)(=O)c2ccc3ccccc3c2)c1
Ki [1]: 0.34 µM | Ki [2]: 0.08 µM | Ki [3]: 0.63 µM

COc1ccc2ccc(S(=O)(=O)N(Cc3ccccn3)[C@H]3CCN(Cc4cccc(C(=N)N)c4)C3=O)cc2c1
Ki [1]: 0.031 µM | Ki [2]: 1.94 µM | Ki [3]: 1.16 µM

N=C(N)c1cccc(CN2CC[C@H](NS(=O)(=O)c3ccc4ccc(O)cc4c3)C2=O)c1
Ki [1]: 0.5 µM | Ki [2]: > 2.9 µM | Ki [3]: > 4 µM

COc1ccc2ccc(S(=O)(=O)N[C@H]3CCN(Cc4csc(C(=N)N)c4)C3=O)cc2c1
Ki [1]: 0.011 µM | Ki [2]: 0.5 µM | Ki [3]: 1.3 µM

CCc1ccc2ccc(S(=O)(=O)N[C@H]3CCN(Cc4cccc(C(=N)N)c4)C3=O)cc2c1
Ki [1]: 0.37 µM | Ki [2]: 1.6 µM | Ki [3]: 1.6 µM

N=C(N)c1cccc(CN2CCC[C@H](NS(=O)(=O)c3ccc4ccccc4c3)C2=O)c1
Ki [1]: 1.3 µM | Ki [2]: > 2.9 µM | Ki [3]: > 4 µM

N=C(N)c1cccc(Cn2cc(CCc3ccc4ccccc4c3)c3ccccc32)c1
Ki [1]: 0.9 µM | Ki [2]: 2.9 µM | Ki [3]: > 4 µM

N=C(N)c1cccc(CN2CC[C@H](NS(=O)(=O)c3ccc(Oc4ccccc4)cc3)C2=O)c1
Ki [1]: 0.38 µM | Ki [2]: > 2.9 µM | Ki [3]: > 4 µM

COc1ccc2ccc(S(=O)(=O)N(Cc3ccsc3)[C@H]3CCN(Cc4cccc(C(=N)N)c4)C3=O)cc2c1
Ki [1]: 0.019 µM | Ki [2]: 1.08 µM | Ki [3]: 0.36 µM

COc1cccc(-c2ccc(S(=O)(=O)N[C@H]3CCN(Cc4cccc(C(=N)N)c4)C3=O)cc2)c1
Ki [1]: 0.1 µM | Ki [2]: > 2.9 µM | Ki [3]: 2.5 µM

COc1ccc2ccc(S(=O)(=O)N(Cc3cc[nH]n3)[C@H]3CCN(Cc4cccc(C(=N)N)c4)C3=O)cc2c1
Ki [1]: 0.021 µM | Ki [2]: 1.39 µM | Ki [3]: 1.08 µM

Cc1cccc(-c2ccc(S(=O)(=O)N[C@H]3CCN(Cc4cccc(C(=N)N)c4)C3=O)cc2)c1
Ki [1]: 0.12 µM | Ki [2]: > 2.9 µM | Ki [3]: > 4 µM

N=C(N)c1cccc(CN2C[C@@H](NS(=O)(=O)c3ccc4ccccc4c3)CC2=O)c1
Ki [1]: 9.8 µM | Ki [2]: > 2.9 µM | Ki [3]: > 4 µM

COc1ccc2ccc(S(=O)(=O)N[C@H]3CCN(Cc4coc(C(=N)N)c4)C3=O)cc2c1
Ki [1]: 0.18 µM | Ki [2]: > 2.9 µM | Ki [3]: > 4 µM

N=C(N)c1cccc(CN2C[C@H](NS(=O)(=O)c3ccc4ccccc4c3)C2=O)c1
Ki [1]: 9.9 µM | Ki [2]: > 2.9 µM | Ki [3]: > 4 µM

N=C(N)c1cccc(CN2CCCC[C@H](NS(=O)(=O)c3ccc4ccccc4c3)C2=O)c1
Ki [1]: 7 µM | Ki [2]: > 2.9 µM | Ki [3]: > 4 µM

COc1ccc2ccc(S(=O)(=O)N(CC(=O)O)[C@H]3CCN(Cc4cccc(C(=N)N)c4)C3=O)cc2c1
Ki [1]: 0.12 µM | Ki [2]: > 2.9 µM | Ki [3]: > 4 µM

CCN([C@H]1CCN(Cc2cccc(C(=N)N)c2)C1=O)S(=O)(=O)c1ccc2ccc(OC)cc2c1
Ki [1]: 0.043 µM | Ki [2]: 1.4 µM | Ki [3]: 0.88 µM

COc1ccc2ccc(S(=O)(=O)N(CCC(N)=O)[C@H]3CCN(Cc4cccc(C(=N)N)c4)C3=O)cc2c1
Ki [1]: 0.056 µM | Ki [2]: 2 µM | Ki [3]: 1.5 µM

N=C(N)c1cccc(CN2CC[C@H](NS(=O)(=O)c3ccc4ccccc4c3)C2)c1
Ki [1]: > 10 µM | Ki [2]: > 2.9 µM | Ki [3]: > 4 µM

N=C(N)c1cccc(CN2CC[C@H](NS(=O)(=O)c3ccc(Cc4ccccc4)cc3)C2=O)c1
Ki [1]: 1.1 µM | Ki [2]: > 2.9 µM | Ki [3]: > 4 µM

COc1ccc2ccc(S(=O)(=O)N[C@H]3CCN(Cc4cccc(C(=N)N)c4)C3=O)cc2c1
Ki [4]: 1.2 µM | Ki [5]: 4.7 µM | Ki [6]: > 10 µM

N=C(N)c1cccc(CN2CC[C@H](NS(=O)(=O)c3cccc4ccccc34)C2=O)c1
Ki [1]: 0.75 µM | Ki [2]: > 2.9 µM | Ki [3]: > 4 µM

N=C(N)c1cccc(CN2CC[C@H](NS(=O)(=O)c3ccc4cc(Cl)ccc4c3)C2=O)c1
Ki [1]: 0.07 µM | Ki [2]: > 2.9 µM | Ki [3]: 1.5 µM

CNc1ccc2ccc(S(=O)(=O)N[C@H]3CCN(Cc4cccc(C(=N)N)c4)C3=O)cc2c1
Ki [1]: 0.25 µM | Ki [2]: 1.5 µM | Ki [3]: > 4 µM

COc1ccc2ccc(S(=O)(=O)N[C@H]3CCN(Cc4cc(C(=N)N)cs4)C3=O)cc2c1
Ki [1]: 0.083 µM | Ki [2]: 0.94 µM | Ki [3]: 2.4 µM

COc1ccc2ccc(S(=O)(=O)N(C)[C@H]3CCN(Cc4csc(C(=N)N)c4)C3=O)cc2c1
Ki [7]: 1 µM | Ki [4]: 2.4 µM | Ki [2]: 0.53 µM | Ki [5]: 4.4 µM | Ki [6]: 8.6 µM

N=C(N)c1cccc(CN2CC[C@H](NS(=O)(=O)c3ccc4ccc(Cl)cc4c3)C2=O)c1
Ki [1]: 0.078 µM | Ki [2]: 2 µM | Ki [3]: 1.2 µM

COc1ccccc1-c1ccc(S(=O)(=O)N[C@H]2CCN(Cc3cccc(C(=N)N)c3)C2=O)cc1
Ki [1]: 0.19 µM | Ki [2]: > 2.9 µM | Ki [3]: > 4 µM

Cc1ccc2ccc(S(=O)(=O)N[C@H]3CCN(Cc4cccc(C(=N)N)c4)C3=O)cc2c1
Ki [1]: 0.1 µM | Ki [2]: 1.1 µM | Ki [3]: 1.34 µM

COc1ccc2ccc(S(=O)(=O)N[C@H]3CCN(Cc4ccnc(C(=N)N)c4)C3=O)cc2c1
Ki [1]: 0.11 µM | Ki [2]: 2.84 µM | Ki [3]: 2.04 µM

COc1ccc2ccc(S(=O)(=O)N[C@H]3CCN(Cc4ccc(C(=N)N)cc4)C3=O)cc2c1
Ki [1]: 0.97 µM | Ki [2]: 2.3 µM | Ki [3]: > 4 µM

N=C(N)c1cccc(CN2CC[C@H](NS(=O)(=O)c3cccc(-c4ccccc4)c3)C2=O)c1
Ki [1]: 0.44 µM | Ki [2]: > 2.9 µM | Ki [3]: > 4 µM

COc1ccc2ccc(S(=O)(=O)N(Cc3ccccc3)[C@H]3CCN(Cc4cccc(C(=N)N)c4)C3=O)cc2c1
Ki [1]: 0.041 µM | Ki [2]: 1.8 µM | Ki [3]: 0.44 µM

CCOc1ccc2ccc(S(=O)(=O)N[C@H]3CCN(Cc4cccc(C(=N)N)c4)C3=O)cc2c1
Ki [1]: 0.28 µM | Ki [2]: > 2.9 µM | Ki [3]: 1.9 µM

COc1ccc2ccc(S(=O)(=O)N(CC(N)=O)[C@H]3CCN(Cc4cccc(C(=N)N)c4)C3=O)cc2c1
Ki [1]: 0.025 µM | Ki [2]: 1 µM | Ki [3]: 1.44 µM

COc1ccc2cc(S(=O)(=O)N[C@H]3CCN(Cc4cccc(C(=N)N)c4)C3=O)ccc2c1
Ki [1]: 1 µM | Ki [2]: > 2.9 µM | Ki [3]: 0.9 µM

COc1ccc2ccc(S(=O)(=O)N[C@H]3CCN(Cc4ccc(C(=N)N)s4)C3=O)cc2c1
Ki [1]: 0.22 µM

COc1ccc2ccc(S(=O)(=O)N[C@H]3CCN(Cc4ccc(C(=N)N)o4)C3=O)cc2c1
Ki [1]: 0.57 µM | Ki [2]: > 2.9 µM | Ki [3]: > 4 µM

N=C(N)c1cccc(CN2CC[C@H](NS(=O)(=O)c3ccc4ccc(N)cc4c3)C2=O)c1
Ki [1]: 0.12 µM | Ki [2]: 1.3 µM | Ki [3]: 2.6 µM

N=C(N)c1cccc(CN2CC[C@H](NS(=O)(=O)c3ccc4ccccc4c3)C2=O)c1
Ki [8]: 7 µM | Ki [2]: 2.9 µM | Ki [5]: 4.7 µM | Ki [3]: > 4 µM | Ki [6]: > 10 µM
